Reference: ChEMBL document CHEMBL1145024, “Unique structure-activity relationship for 4-isoxazolyl-1,4-dihydropyridines” (J Med Chem, 2003)

Experiments:
Homo sapiens = organism: Homo sapiens; test: Percent recovery of Human embryonic kidney tsa-201 cells; format: functional
[1] = Inhibition of L-type calcium channel subunits alpha1C, beta1b, and alpha2-delta subunits expressed in Human embryonic kidney tsa-201 cells; format: cell-based
In short: (§1)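 Whole-cell patch clamp on GFP-positive tsa-201 cells transiently co-transfected (calcium phosphate) with α1C, β1b, α2-δ and GFP, then held at 28 °C for 2–4 days. Bath contained 5 mM BaCl2 as the charge carrier (pH 7.2), and pipettes held CsMS/EGTA. Currents were elicited from −80 mV to test potentials. Compound was diluted from a 10 mM DMSO stock and microperfused, and dose–response curves were fitted individually.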

[2] = Maximum inhibition of L-type calcium channel expressed in HEK tsa-201 cells from Patch Clamp analysis; format: functional, HEK293; in short: as §1

SMILES	Recovery (Homo sapiens)	IC50 [1]	Max inhibition [2]
CCOC(=O)C1=C(C)N=C(C)/C(=C(/O)OCC)C1c1c(C)noc1CCc1ccccc1 (stereo not given)	46%	1790 nM	100
CCOC(=O)C1=C(C)N=C(C)/C(=C(/O)OCC)C1c1c(-c2ccccc2Cl)noc1C (stereo not given)	65%	9680 nM	70
CCOC(=O)C1=C(C)N=C(C)/C(=C(/O)OCC)C1c1c(-c2cccc(Cl)c2)noc1C (stereo not given)	65%	1980 nM	100
COC(=O)C1=C(C)N=C(C)/C(=C(/O)OC)C1c1c(-c2ccc(Br)cc2)noc1C (stereo not given)	60%	580 nM	88
CCOC(=O)C1=C(C)N=C(C)/C(=C(/O)OCC)C1c1c(C)noc1CCc1ccc2ccccc2c1 (stereo not given)	41%	1180 nM	100
CCOC(=O)C1=C(C)N=C(C)/C(=C(/O)OCC)C1c1c(-c2ccccc2OC)noc1C (stereo not given)	69%	–	55
CCOC(=O)C1=C(C)N=C(C)/C(=C(/O)OCC)C1c1c(-c2ccc(Cl)cc2)noc1C (stereo not given)	77%	–	100
CCOC(=O)C1=C(C)N=C(C)/C(=C(/O)OCC)C1c1c(C)noc1CCc1cccc(OC)c1 (stereo not given)	49%	1590 nM	100
CCOC(=O)C1=C(C)N=C(C)/C(=C(/O)OCC)C1c1c(C)noc1CCc1cccc(Br)c1 (stereo not given)	48%	130 nM	100
CCOC(=O)C1=C(C)N=C(C)/C(=C(/O)OCC)C1c1c(-c2cc(Cl)ccc2OC)noc1C (stereo not given)	82%	6860 nM	33
COC(=O)C1=C(C)N=C(C)/C(=C(/O)OC)C1c1c(-c2ccc(Cl)cc2)noc1C (stereo not given)	64%	1740 nM	85
CCOC(=O)C1=C(C)N=C(C)/C(=C(/O)OCC)C1c1c(C)noc1CCc1cccc2ccccc12 (stereo not given)	43%	470 nM	76
COC(=O)C1=C(C)N=C(C)/C(=C(/O)OC)C1c1c(-c2ccc(F)cc2)noc1C (stereo not given)	66%	2710 nM	93
CCOC(=O)C1=C(C)N=C(C)/C(=C(/O)OCC)C1c1c(C)noc1C (stereo not given)	87%	8100 nM	100
